CHRM5 agonist: CHRM5 agonism in calcium assay; P08912; CHO-K1 hM5 cells, Fluo-8 calcium fluorescence; 0% DMSO wells, 100% maximal acetylcholine response; activation, % at 3 µM; hit rate 0.19% among 360,000;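 active means activation above the run's mean over test compounds plus 3 SD, cut at about 23% in these data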;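 further: signal is peak over basal fluorescence ratio across the kinetic read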
CHRM5 PAM: positive allosteric modulators of human muscarinic M5 receptor; CHO-K1 hM5, Fluo-8 calcium, ACh EC20 PAM; 0% = ACh EC20, 100% = ACh EC100; activation, % at 3 µM; hit rate 0.3% among 360,000; AID 624038;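 active means activation above the run cutoff, the mean activation of all test compounds plus 3 SD, cut at about 18% in these data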
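System: CHO-K1 hM5 cells. Reagent: acetylcholine, EC20 level. Compound dosing: single dose, 3 µM nominal final test concentration. Timing: Post-acetylcholine fluorescence recording 140 s. Detection: Fluo-8 calcium fluorescence. Read-out: % activation, ACh-normalized. Benchmarks: ACh EC20 and EC100 wells. Repeats: singlicate, one well per test compound.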
M1 antag: blocks human M1 muscarinic receptor; P11229; CHO-K1 hM1, Fluo-8 calcium fluorescence, ACh EC80 antagonist; inhibition, % at 3 µM; hit rate 1.3% among 360,000;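 active means percent inhibition above its own plate's cutoff, namely the mean of that plate's compound wells plus 3 SD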;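 further: peak over basal fluorescence ratio during 140 s after agonist addition; 0% = ACh EC80 plus DMSO and 100% = DMSO alone without agonist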
Target sequence (P11229 whole entry, looked up): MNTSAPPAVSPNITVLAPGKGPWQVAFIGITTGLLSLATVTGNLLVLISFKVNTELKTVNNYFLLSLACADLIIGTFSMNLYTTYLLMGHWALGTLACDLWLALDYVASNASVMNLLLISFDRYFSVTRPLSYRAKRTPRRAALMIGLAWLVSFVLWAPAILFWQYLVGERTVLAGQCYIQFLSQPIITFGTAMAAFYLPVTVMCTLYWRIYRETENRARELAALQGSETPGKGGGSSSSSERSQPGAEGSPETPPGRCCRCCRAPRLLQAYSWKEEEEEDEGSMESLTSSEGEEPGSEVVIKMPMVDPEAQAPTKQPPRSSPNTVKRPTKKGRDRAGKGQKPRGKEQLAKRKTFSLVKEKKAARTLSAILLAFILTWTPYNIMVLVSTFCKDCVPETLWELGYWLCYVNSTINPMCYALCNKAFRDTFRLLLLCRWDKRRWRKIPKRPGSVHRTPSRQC
CHRM5 antagonist: blocks acetylcholine activation of human M5 receptor. P08912. CHO-hM5 cells, Fluo-8 calcium fluorescence, ACh EC80. inhibition, % at 3 µM. hit rate 0.59% among 360,000. AID 624040;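 active means inhibition above a per-plate cutoff, the mean of that plate's test compounds plus 3 SD, cut at about 27% in these data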;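 further: 0% = acetylcholine EC80 with DMSO and 100% = DMSO without agonist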
M1 PAM: potentiates human M1 receptor response to acetylcholine; P11229; CHO-K1 hM1, Fluo-8 calcium fluorescence, ACh EC20; 0% = ACh EC20, 100% = maximal ACh; activation, % at 3 µM; hit rate 0.088% among 360,000; AID 588819; in the data active means activation above about 19%, passing the limit was not always enough
M1 ag: agonists of human M1 muscarinic receptor; hit rate 0.33% among 360,000; activation, % at 3 µM; CHO-K1 hM1, Fluo-8 calcium fluorescence, agonist mode; 0% DMSO, 100% acetylcholine EC100; AID 588814; P11229;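 active means activation above the run's mean compound activation plus 3 SD, cut at about 16% in these data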;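 further: peak over basal fluorescence ratio within a 140 s kinetic read after compound addition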
* = called active by the depositor; x = not tested or not shown. This is a sample that favours compounds with a hit; in the whole collection about 2.2% have one here.

SMILES	CHRM5 agonist	CHRM5 PAM	M1 antag	CHRM5 antagonist	M1 PAM	M1 ag
COCCCNC(=O)/C(C#N)=C/c1c(N2CCN(c3ccc(OC)cc3)CC2)nc2c(C)cccn2c1=O	-2	-10	2	31*	3	-1
O=C(Nc1ccc(F)c(Cl)c1)Nc1csc2ccccc12	7	-26	38	34*	-16	6
CCCCCCCCCCCCCCCC[n+]1ccc(/C=N/O)cc1	-7	-17	31*	28*	-24	-12
O=C(CN1CCCCC1)NCC1(c2ccccc2)CCCC1	-10	-9	40*	0	-26	-9
CCc1nc2c(OCC(=O)C(C)(C)C)cccn2c1N(C=O)CC(=O)N(C)C	0	3	-6	-2	7	-1
CCc1ccc(C(=O)Nc2ccc3c(c2)n(C)c(=O)n3C)cc1	2	24*	-17	-18	19	-2
Cc1ccc(NC(=O)CN2C(=O)NC(C)(c3ccc(Cl)cc3)C2=O)cc1 (configuration not stated)	15	5	-2	8	15	18*
COc1ccc(Cn2cc(C(=O)O)c(=O)c3ccccc32)cc1	1	3	x	-12	x	x
CC(C)(C)S(=O)(=O)N1C[C@@H]2CC/C=C\C/C(c3ccccc3)=C\2[C@H]1CCO	-1	1	-12	-2	4	-5
COCCn1nnnc1CN1CCN(C(=O)c2ccco2)CC1	-3	-2	-7	6	1	-6
COc1ccc2c3c(cccc13)C(=O)CC2	34*	-10	31	29*	-21	119*
CC1(c2ccc(OC(F)F)cc2)NC(=O)N(CC(=O)Nc2ccc(S(N)(=O)=O)cc2)C1=O (configuration not stated)	-1	-7	11	1	-3	-3
CC(C)(C)c1nnc(N/N=C/c2cc(Br)ccc2O)n(N)c1=O	9	-22	35*	20	-17	4
CCCN(Cc1ccc(N(CC)CC)cc1)CC1CC1	-7	-5	52*	4	-32	-15
CC(C)CC1CCCCC1OC(=O)C[N+]1(C)CCCCC1 (configuration not stated)	-11	-16	96*	97*	-36	-14
C=CCN1C(=O)C2(OCCCO2)c2cc(C)ccc21	2	20*	-16	-3	6	-3
COc1cc(/C=C2/SC(=S)N(Cc3ccccc3)C2=O)ccc1OCC(=O)O	9	5	-10	-12	15	1
CN(C)c1nc(OCCOC(=O)c2ccccc2)nc(N(C)C)n1	26*	-5	-4	-6	4	3
CCC(=O)Nc1cccc(-c2ccc(N3CCC(C)CC3)nn2)c1	-2	20*	-19	-20	17	-3
Cc1c(C(=O)NCC2COc3ccccc3O2)oc2ccc(S(=O)(=O)N3CC(C)CC(C)C3)cc12 (configuration not stated)	2	-6	14	8	-9	-4
CCc1nc2ccc(C(=O)N3CCN(c4cccc(C(F)(F)F)c4)CC3)cc2nc1CC	-9	-6	47*	12	-23	-6
COc1cccc(CN(C)C(=O)c2cc(-c3ccc(F)cc3)nc3ccccc23)c1	2	-7	28	2	-9	-2
O=C(CCS(=O)(=O)c1ccc(F)cc1)Nc1nccs1	2	2	-18	-2	14	6
CCOC(=O)C1(CC2CC2)CCN(Cc2ccc3cccc(F)c3n2)CC1	-11	-11	23	11	-13	-5
COc1cc(NC(=S)Nc2ccccn2)c(OC)cc1Cl	-5	2	12	-1	-11	-11
SMILES	CHRM5 agonist	CHRM5 PAM	M1 antag	CHRM5 antagonist	M1 PAM	M1 ag
Cc1ccc(C(O)(CNCc2ccccc2)c2ccccc2)cc1 (configuration not stated)	2	2	4	5	-4	-5
Fc1ccc2[nH]c3c(N4CCN(c5ccccc5)CC4)ncnc3c2c1	5	-23	54*	50*	-18	7
COc1ccc2c(=O)cc(-c3ccncc3)oc2c1OC	3	-4	-5	16	8	-4
Cc1ccc(C2C(C#N)=C(N)SC(N)=C2C#N)cc1	6	-4	10	2	-1	8
COC(=O)NNC(=O)c1ccc(Cl)cc1Cl	1	1	-8	-2	1	-4
Cc1ccc(N2C(=O)CSC23C(=O)Nc2ccccc23)cc1 (configuration not stated)	-6	-9	41*	0	-19	-5
COc1ccc(/C=N/NC(=O)c2cccc([N+](=O)[O-])c2)cc1OC(=O)c1ccccc1	-3	-8	4	0	-2	-1
CC1=NOC(=O)/C1=C\c1ccc(-c2ccc(Cl)cc2Cl)o1	-4	-1	-22	-4	9	-2
CCN(CC)CCn1c2ccccc2c2n[nH]c(=S)nc21	-18	-6	36*	10	-28	-10
C/C(=C\c1ccccc1)C(=O)Nc1ccc(Cl)cn1	-8	4	31*	6	-9	-9
CC(=O)c1cc(C(=O)N2CCCC(C(=O)c3ccc(Cl)cc3)C2)cs1 (configuration not stated)	-1	3	-13	6	10	-3
COc1ccccc1C(CNC(=O)c1cccc(S(=O)(=O)Nc2ccc(C)cc2)c1)N1CCCC1 (configuration not stated)	-10	-33	78*	28*	-23	-7
Cc1onc(-c2c(F)cccc2Cl)c1C(=O)Nc1ccc(S(=O)(=O)N2CCOCC2)cc1	-1	-1	-13	10	5	-4
CCOC(=O)N1CCC(N2CCCC(CO)(Cc3ccccc3C)C2)CC1 (configuration not stated)	-9	-3	26*	-2	-20	-10
COc1ccccc1-n1c(-c2ccccc2)c[n+]2c1CCc1ccccc1-2	-11	-18	59*	31*	-26	-10
Cc1ccc(S(=O)(=O)/N=C2/NC(=O)/C(=C\c3cc(Br)cc(Br)c3O)S2)cc1	35*	-9	-6	14	2	9
CCC(=O)Nc1ccc(S(=O)(=O)Nc2c(C)nc3nc[nH]n3c2=O)cc1	-3	-8	-6	16	6	-1
